# Measles CPE: protection of cells from measles virus. Measles virus-infected cells, CPE protection, absorbance. AID 841. protection (pct of control), % at 4 µM. actives 1.5% (n = 140,000); in the data active = protection mostly above about 24%, no sharp cut-off; inactive = mostly below about 26%
# RAM network inh: blocks the yeast RAM network | actives 1.8% (n = 190,000) | inhibition, % at 50 µM | AID 868 | S. cerevisiae dse1pr::URA3 reporter, 5-FOA growth OD615, 2 d; analog-sensitive cbk1-as2 kinase mutant strain;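 active = inhibition above a set limit, 3 SD over mean compound inhibition, cut at about 8.4% in these data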;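 note: 0% = DMSO-only wells with no growth and 100% = 10 µM 1-NA-PP1 full growth; inhibition rescues growth on 5-FOA so higher OD means more RAM inhibition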
# Yeast lifespan up: yeast lifespan extension; inhibition of the nicotinamide effect, % at 10 µM; S. cerevisiae growth with nicotinamide, OD615; deaD strain in restrictive glucose medium; actives 0.68% (n = 130,000); AID 775;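 active = inhibition above a set limit, placed 3 SD over the median of all compounds, cut at about 26% in these data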;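 note: 0% = nicotinamide-treated wells and 100% = cells grown without nicotinamide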
#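 assay system = DeaD-strain S. cerevisiae | buffer or medium = restrictive glucose medium | reagent = 1.5 mM nicotinamide | compound = 10 µM single point, 0.25% DMSO | incubation = 48 h compound exposure at 30 °C, humidified | signal = OD615 measurement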
# hDAT+cocaine: human DAT dopamine uptake with cocaine, either direction. Q01959. B-score at 10 µM. LLC-PK1 hDAT cells, [14C]-dopamine uptake with cocaine IC80; actives deviate in either direction. actives 1.3% (n = 110,000);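 active = Z score or B-score, a plate-position-corrected score, falls beyond the plate's 99.7% confidence bounds, in either direction; inactive = both scores lie inside the 99.7% bounds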;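 note: scored against the spread of the other compound wells on the same plate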
# Target sequence (Q01959 whole entry, looked up): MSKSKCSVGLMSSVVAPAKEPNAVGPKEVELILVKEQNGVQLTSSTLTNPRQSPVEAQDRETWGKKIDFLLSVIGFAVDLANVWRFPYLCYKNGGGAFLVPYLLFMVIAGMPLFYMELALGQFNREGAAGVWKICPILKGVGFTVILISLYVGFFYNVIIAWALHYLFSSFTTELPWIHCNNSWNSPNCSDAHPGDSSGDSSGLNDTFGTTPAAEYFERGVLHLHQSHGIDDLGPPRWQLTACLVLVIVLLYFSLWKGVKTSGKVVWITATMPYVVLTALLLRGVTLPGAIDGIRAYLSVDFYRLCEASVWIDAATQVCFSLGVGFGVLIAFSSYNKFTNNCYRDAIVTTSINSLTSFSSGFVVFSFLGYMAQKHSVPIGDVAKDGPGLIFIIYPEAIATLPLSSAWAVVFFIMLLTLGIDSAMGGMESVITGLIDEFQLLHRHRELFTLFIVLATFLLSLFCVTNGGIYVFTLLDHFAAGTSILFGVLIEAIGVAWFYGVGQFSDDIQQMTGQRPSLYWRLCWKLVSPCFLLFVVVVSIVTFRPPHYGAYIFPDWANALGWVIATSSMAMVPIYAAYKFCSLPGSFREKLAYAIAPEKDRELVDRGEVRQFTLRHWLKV
# WT yeast gro inh: growth inhibition of WT yeast, mitochondrial fusion screen. mitochondrial fusion phenotypic screen, WT strain. inhibition, % at 10 µM. actives 2.1% (n = 190,000). AID 1362; in the data active = inhibition above about 58%; tested in S. cerevisiae
# Yeast growth inh: yeast BB579 growth reduction in restrictive medium; S. cerevisiae BB579 growth, OD615, 48 h; inhibition, % at 10 µM; actives 0.51% (n = 140,000); AID 804;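 active = inhibition above a set limit, 3 SD over the mean compound inhibition, cut at about 44% in these data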
#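 controls = amphotericin B 10 µg/mL, positive | assay system = DeaD yeast strain BB579 | schedule = 48 h compound exposure at 30 °C after 4 h preincubation | detection = OD615 turbidity measurement | medium = restrictive CSMM-D medium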
# The depositor's hits bear a star; nt = no result given. A selection: hits, their analogues and other compounds. The true share with any hit is near 6.1%.
SMILES,Measles CPE,RAM network inh,Yeast lifespan up,hDAT+cocaine,WT yeast gro inh,Yeast growth inh
O=C(OCc1nnc(-c2ccc(Cl)cc2)o1)c1ccc(O)cc1,nt,4,nt,nt,4,nt
O=C(Nc1cccc(C(F)(F)F)c1)NC1CCCCC1,6,2,-4,0.022,16,-66
O=C1CCCN2N=C(SCC(=O)N3N=C(c4ccc(Br)cc4)CC3c3ccc(F)cc3)SC2=N1 (stereo not given),nt,11*,nt,nt,34,nt
Cc1ccc(NC(=O)C2CCCN2S(=O)(=O)c2ccc(F)cc2)c(C)c1 (stereo not given),2,-1,-6,0.3,43,-27
COc1ccc(C(=O)/C=C/C(=O)N(CC(=O)NC2CCCCC2)Cc2cccs2)c(O)c1,nt,4,nt,nt,65*,nt
Cc1ccc(NN2C(=O)C=CC2=O)cc1,21,1,2,nt,13,-25
CC(C)Cc1cc(C(=O)N2CCN(C(c3ccccc3)c3ccccc3)CC2)no1,10,2,-3,2.4,59*,-56
O=C1NC(CCc2ccccc2)C(=O)N1Cc1ccccc1Cl (stereo not given),9,4,0,nt,-11,-7
Cc1nc(CN2CCN(Cc3nc(C(c4ccccc4)c4ccccc4)no3)CC2)cs1,nt,-1,nt,nt,10,nt
CCc1nc2oc3cc(OC)ccc3c(=O)c2c(=O)n1Cc1ccco1,23,0,13,1.3,nt,-13
COc1ccc(C(C)(C)C)cc1NC(=O)c1ccoc1C,18,0,-13,0.41,65*,-53
CCc1ccc2[nH]c(=O)c(CN(CCN(CC)CC)C(=S)NCc3ccco3)cc2c1,nt,-2,nt,nt,0,nt
CCCNc1ncnc2nc[nH]c12,40*,1,-9,0.037,-3,-15
CCC(C)(C)NC(=O)C(c1ccc(OC)cc1)N(Cc1cccs1)C(=O)CCC(=O)Nc1cc(C)on1 (stereo not given),10,0,nt,2.1,-4,-17
Cc1nc(N2CCOCC2)c2c(C)c(C(=O)Nc3ccccc3C(F)(F)F)sc2n1,nt,1,nt,nt,20,nt
CCOC(=O)Cc1csc(NC(=O)CC(C)(C)C)n1,10,-2,-1,0.047,-12,-23
CC(C)CCNC(=O)C(c1ccco1)N(Cc1ccccc1)C(=O)c1snc(C(N)=O)c1N (stereo not given),16,1,5,1.1,41,-12
CCCCCn1c(=O)c(C(=O)OCC)c(O)c2ccccc21,7,9.0*,22,0.24,-15,10
COc1cc(/C=N/NC(=O)CN2CCCCC2)ccc1OCc1ccccc1,34*,0,-5,nt,-2,3
COc1ccc(OC)c2c(C)cc(N3CCN(C(=O)c4ccc(Cl)cc4)CC3)nc12,56*,-1,-13,-0.13,17,-30
Clc1ccccc1-c1ccc(CN2CCN(c3ccccc3)CC2)o1,25,1,-11,nt,66*,13
O=C(Nc1ccc(N=Nc2ccccc2)c(NC(=O)C2CCCO2)c1)C1CCCO1 (stereo not given),22,0,-4,nt,14,1
COc1ccc2[nH]cc(CCNS(=O)(=O)c3ccc(F)cc3)c2c1,nt,1,nt,nt,0,nt
COc1cc(/C=N/NC(=Nc2ccc(C)cc2)c2nc3ccccc3s2)ccc1O,17,6,-7,0.35,75*,-64
COc1ccc(C)cc1NC(=O)CSc1nnc(COc2ccc(Cl)cc2)n1Cc1ccco1,nt,9.7*,-9,nt,25,-28
SMILES,Measles CPE,RAM network inh,Yeast lifespan up,hDAT+cocaine,WT yeast gro inh,Yeast growth inh
CC(C)CNC(=S)N1CCN(C(c2ccccc2)c2ccccc2)CC1,8,0,8,nt,70*,-10
Cc1ccc(NC(NC(=O)Cc2ccccc2)C(Cl)(Cl)Cl)cc1 (stereo not given),2,1,11,nt,18,-16
Cc1nn2c3ccccc3n(CCN3CCCCC3)c2nc1=O,9,0,nt,nt,-4,-9
CCOC(=O)CSc1nnc(NC(=O)c2cccc([N+](=O)[O-])c2C)s1,32,4,1,nt,4,-33
Cc1cccc(Cn2ncc(Cl)c(Cl)c2=O)c1,17,3,-19,-0.77,12,49*
Nc1nccnc1C(=O)OCC(=O)Nc1cccc(S(=O)(=O)N2CCCCC2)c1,5,2,-2,nt,6,-10
Cn1c(=O)n(C)c2cc(/C=C3/SC(=O)N(CC(=O)N4CCOCC4)C3=O)ccc21,8,2,-1,nt,-4,-14
c1ccc2c(c1)CCN(c1ncnc3c1[nH]c1ccccc13)C2,18,1,-27,-1.6,72*,-54

# Screens from PubChem BioAssay.
